Data set [1] is described as follows: Growth inhibition of human HREC cells assessed as reduction in cell number after 48 hrs by alamarBlue based fluorescence assay. The class given is functional. In short, it runs like this:
(§1)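 Cells (2,500 per well in growth medium) were allowed 24 h, then exposed 48 h to compound over 0.5 nM–500 μM. alamarBlue was added and fluorescence read 4 h later (ex 560/em 590 nm). Dose-response curves were fitted relative to DMSO control; compounds not reducing cell number ≥50% at the top concentration were reported as GI50 >100 μM.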

Data set [2] can be described thus: Growth inhibition of human HUVEC cells assessed as reduction in cell number after 48 hrs by alamarBlue based fluorescence assay. In outline:
as §1

A short description of data set [3]: Growth inhibition of human 92-1 cells assessed as reduction in cell number after 48 hrs by alamarBlue based fluorescence assay. The class given is functional. In outline:
as §1

The next data set relates to Y79. In words: Growth inhibition of human Y79 cells assessed as reduction in cell number after 48 hrs by alamarBlue based fluorescence assay. The class given is functional. Conditions: Y79, 48 h. In short, it runs like this:
as §1

We go through 38 molecules from ChEMBL document CHEMBL3580599, “Synthesis and Biological Evaluation of Novel Homoisoflavonoids for Retinal Neovascularization” (J Med Chem, 2015).

For `COc1ccc(CC2COc3cc(OC)c(OC)c(OC)c3C2=O)cc1OC(=O)[C@H](Cc1ccccc1)NS(=O)(=O)c1ccc(C)cc1` (some centres not stated), the figures for the GI50 (in data set [1]; in data set [3]; in the data set with Y79) were 1.5 µM, above 100 µM and above 100 µM, respectively. Also, in data set [2], the GI50 at 48 h stood at 22 µM.
On to `COc1ccc(CC2COc3cc(OC)c(OC)c(OC)c3C2=O)cc1OC(=O)/C=C/c1ccccc1` (configuration not stated), for which the GI50 in data set [1] is 0.17 µM; in data set [3] it was above 100 µM; in the data set with Y79, above 100 µM. Also, in data set [2], the concentration for 50% growth inhibition (GI50) at 48 h is above 100 µM.
`COc1ccc(CC2COc3cc(OC)c(OC)c(OC)c3C2=O)cc1OC(=O)[C@H](Cc1ccccc1)NC(=O)OCc1ccccc1` (some centres not stated): the figures for the GI50 (in data set [1]; in data set [3]; in the data set on Y79) were 0.14 µM, above 100 µM and above 100 µM, respectively. The GI50 at 48 h in data set [2] was above 100 µM.
On to `COc1ccc(CC2COc3cc(OC)c(O)c(O)c3C2=O)cc1O` (configuration not stated), for which the GI50 was 45 µM in data set [1], 10 µM in data set [3] and above 100 µM in the data set on Y79. In addition, the GI50 at 48 h in data set [2] turned out to be 18 µM.
With `COc1ccc(CC2COc3cc(OC)c(OC)c(OC)c3C2=O)cc1O` (configuration not stated), the GI50 in data set [1] was 2 µM; in data set [3], above 100 µM; in the data set on Y79, above 100 µM. Besides, the GI50 at 48 h in data set [2] was 12 µM.
Take `COc1ccc(CC2COc3cc(OC)c(OC)c(OC)c3C2=O)cc1N` (configuration not stated): the GI50 was 1.1 µM in data set [1], above 100 µM in data set [3] and above 100 µM in the data set with Y79. The GI50 at 48 h in data set [2] turned out to be 0.51 µM.
Consider `COc1ccc(/C=C2\COc3cc(OC)c(OC)c(OC)c3C2=O)cc1[N+](=O)[O-]`, for which the figures for the GI50 (in data set [1]; in data set [3]; in the data set on Y79) were 4.8 µM, 12 µM and 2.2 µM, respectively. The 50% growth inhibitory concentration (GI50) at 48 h in data set [2] stood at 15 µM.
Turning to `COC(=O)c1cc(/C=C2\COc3cc(OC)c(OC)c(OC)c3C2=O)ccc1OC`, the GI50 in data set [1] was 5.6 µM; in data set [3], above 100 µM; in the data set with Y79, 6.1 µM. Besides, the GI50 at 48 h in data set [2] worked out at 3.2 µM.
For the molecule `COc1ccc(/C=C2\COc3cc(OC)c(OC)c(OC)c3C2=O)cc1F`, the GI50 in data set [1] worked out at 2.8 µM; in data set [3] it was 7 µM; with Y79, 9.8 µM. Also, the GI50 at 48 h in data set [2] came to 7.6 µM.
On to `COc1ccc(/C=C2\COc3cc(OC)c(OC)c(OC)c3C2=O)cc1O`, for which the GI50 worked out at 46 µM in data set [1], 0.22 µM in data set [3] and 44 µM in the data set with Y79. Moreover, the 50% growth inhibitory concentration (GI50) at 48 h in data set [2] was found to be 5.6 µM.
On the same counts, the results for `CC[C@H](C)[C@H](NC(=O)OC(C)(C)C)C(=O)Oc1cc(CC2COc3cc(OC)c(OC)c(OC)c3C2=O)ccc1OC` (some centres not stated) are 3.1 µM, above 100 µM, 24 µM and above 100 µM.
With `COc1cc(/C=C2\COc3cc(OC)c(OC)c(OC)c3C2=O)ccc1OCc1ccccc1`, the GI50 was 35 µM in data set [1], 68 µM in data set [3] and 14 µM in the data set with Y79. Also, in data set [2], the GI50 at 48 h was determined as 52 µM.
In the case of `COc1cc2c(c(OC)c1OC)C(=O)C(Cc1ccccc1)CO2` (configuration not stated), the GI50 (in data set [1]; in data set [3]; in the data set with Y79) was above 100 µM throughout. The GI50 at 48 h in data set [2] is above 100 µM.
On to `COc1cc(/C=C2\COc3cc(OC)c(OC)c(OC)c3C2=O)ccc1O`, for which the GI50 in data set [1] was 3.3 µM; in data set [3], 26 µM; in the data set with Y79, 5.2 µM. Moreover, the GI50 at 48 h in data set [2] came out at 6.2 µM.
Consider `COc1ccc(CC2COc3cc(O)c(OC)c(OC)c3C2=O)cc1O` (configuration not stated), for which the GI50 (in data set [1]; in data set [3]; with Y79) was above 100 µM throughout. The GI50 at 48 h in data set [2] was above 100 µM.
Turning to `COc1ccc(CC2COc3cc(OC)c(OC)c(OC)c3C2=O)cc1OC(=O)[C@H](CC(C)C)NC(=O)OC(C)(C)C` (some centres not stated), the GI50 in data set [1] was 0.13 µM; in data set [3] it was above 100 µM; with Y79 it was above 100 µM. Moreover, the GI50 at 48 h in data set [2] was above 100 µM.
As for `COc1ccc(/C=C2\COc3cc(OC)c(OC)c(OC)c3C2=O)cc1OCc1ccccc1`, the GI50 in data set [1] is 4.3 µM; in data set [3], 3.5 µM; in the data set on Y79, 33 µM. In data set [2], the GI50 at 48 h was 16 µM.
Consider `COc1ccc(CC2COc3cc(OC)c(OC)c(OC)c3C2=O)cc1OC(=O)CCc1ccccc1` (configuration not stated), for which the GI50 in data set [1] is 0.22 µM; in data set [3], above 100 µM; with Y79, above 100 µM. In addition, in data set [2], the GI50 at 48 h is 38 µM.
Consider `COc1cc(OC)c2c(c1)OCC(Cc1ccc(OC)c(O)c1)C2=O` (configuration not stated), for which the GI50 in data set [1] is 1.6 µM; in data set [3], above 100 µM; with Y79, 4.2 µM. For the same molecule, the concentration for 50% growth inhibition (GI50) at 48 h in data set [2] amounted to 2.5 µM.
As for `COc1ccc(CC2COc3cc(OC)c(OC)c(O)c3C2=O)cc1O` (configuration not stated), the concentration for 50% growth inhibition (GI50) (in data set [1]; in data set [3]; in the data set with Y79) was above 100 µM each time. Further, the concentration for 50% growth inhibition (GI50) at 48 h in data set [2] stood at 44 µM.
For the molecule `COc1cc2c(c(OC)c1OC)C(=O)/C(=C/c1ccc(O)c(O)c1)CO2`, the GI50 in data set [1] was determined as 7.6 µM; in data set [3], 9.5 µM; in the data set on Y79, 4 µM. Besides, the GI50 at 48 h in data set [2] was found to be 5 µM.
For the molecule `C=CCOc1cc(/C=C2\COc3cc(OC)c(OC)c(OC)c3C2=O)ccc1OC`, the results for the concentration for 50% growth inhibition (GI50) (in data set [1]; in data set [3]; in the data set with Y79) were 3.9 µM, 1.1 µM and 2.8 µM, respectively. For the same molecule, the 50% growth inhibitory concentration (GI50) at 48 h in data set [2] came out at 12 µM.
In the same order, the values of `C=CCOc1ccc(C[C@H](NC(=O)OC(C)(C)C)C(=O)Nc2cc(CC3COc4cc(OC)c(OC)c(OC)c4C3=O)ccc2OC)cc1` (some centres not stated) are 13 µM, 1.9 µM, 2.5 µM and 4.5 µM.
For `COc1ccc(CC2COc3cc(OC)c(OC)c(OC)c3C2=O)cc1OC(=O)[C@H](CCc1ccccc1)NC(=O)OC(C)(C)C` (some centres not stated), the GI50 was 0.17 µM in data set [1], above 100 µM in data set [3] and above 100 µM with Y79. In data set [2], the GI50 at 48 h is above 100 µM.
In the case of `COc1ccc(CC2COc3cc(OC)c(OC)c(OC)c3C2=O)cc1OC(=O)[C@H](Cc1ccc(OCc2ccccc2)cc1)NC(=O)OC(C)(C)C` (some centres not stated), the values for the GI50 (in data set [1]; in data set [3]; in the data set on Y79) were 0.51 µM, above 100 µM and above 100 µM, respectively. In addition, the GI50 at 48 h in data set [2] is above 100 µM.
For the molecule `COc1ccc(CC2COc3cc(OC)c(OC)c(OC)c3C2=O)cc1C(=O)O` (configuration not stated), the GI50 (in data set [1]; in data set [3]; in the data set with Y79) was above 100 µM throughout. Further, in data set [2], the concentration for 50% growth inhibition (GI50) at 48 h was found to be 92 µM.
Regarding `COc1ccc(CC2COc3cc(OC)c(OC)c(OC)c3C2=O)cc1NC(=O)[C@H](Cc1ccc(OCc2ccccc2)cc1)NC(=O)OC(C)(C)C` (some centres not stated), the results for the GI50 (in data set [1]; in data set [3]; in the data set on Y79) were above 100 µM, above 100 µM and 0.39 µM, respectively. Also, the GI50 at 48 h in data set [2] was above 100 µM.
On to `C=CCOc1ccc(C[C@H](NC(=O)OC(C)(C)C)C(=O)Oc2cc(CC3COc4cc(OC)c(OC)c(OC)c4C3=O)ccc2OC)cc1` (some centres not stated), for which the GI50 in data set [1] is 0.16 µM; in data set [3], above 100 µM; with Y79, 52 µM. In addition, the GI50 at 48 h in data set [2] was found to be 0.091 µM.
Take `CCCCNC(=O)N[C@@H](Cc1ccccc1)C(=O)Oc1cc(CC2COc3cc(OC)c(OC)c(OC)c3C2=O)ccc1OC` (some centres not stated): the GI50 in data set [1] was 1.4 µM; in data set [3], above 100 µM; with Y79, 64 µM. For the same molecule, the GI50 at 48 h in data set [2] was above 100 µM.
Regarding `COc1ccc(CC2COc3cc(O)c(OC)c(O)c3C2=O)cc1O` (configuration not stated), the GI50 in data set [1] was 0.22 µM; in data set [3], 48 µM; in the data set with Y79, 9.8 µM. For the same molecule, the GI50 at 48 h in data set [2] turned out to be 0.38 µM.
As for `COc1ccc(CC2COc3cc(OC)c(OC)c(OC)c3C2=O)cc1OCc1ccccc1` (configuration not stated), the GI50 in data set [1] was determined as 22 µM; in data set [3] it was 61 µM; in the data set on Y79, 20 µM. Moreover, the GI50 at 48 h in data set [2] is above 100 µM.
`CCN(CC)C(=O)Oc1cc(CC2COc3cc(OC)c(OC)c(OC)c3C2=O)ccc1OC` (configuration not stated): the GI50 was 49 µM in data set [1], above 100 µM in data set [3] and 24 µM with Y79. Also, the GI50 at 48 h in data set [2] was above 100 µM.
In the case of `COc1cc(OC)c2c(c1)OC/C(=C\c1ccc(OC)c(O)c1)C2=O`, the concentration for 50% growth inhibition (GI50) in data set [1] is 42 µM; in data set [3], above 100 µM; in the data set on Y79, 14 µM. For the same molecule, in data set [2], the GI50 at 48 h is 15 µM.
For the molecule `COc1ccc(CC2COc3cc(OC)c(OC)c(OC)c3C2=O)cc1NC(=O)[C@H](Cc1ccccc1)NC(=O)OC(C)(C)C` (some centres not stated), the GI50 in data set [1] worked out at 22 µM; in data set [3], 3.1 µM; in the data set on Y79, 4.7 µM. Besides, the GI50 at 48 h in data set [2] worked out at 8.6 µM.
`COC(=O)c1cc(CC2COc3cc(OC)c(OC)c(OC)c3C2=O)ccc1OC` (configuration not stated): the figures for the concentration for 50% growth inhibition (GI50) (in data set [1]; in data set [3]; in the data set on Y79) were 18 µM, above 100 µM and 40 µM, respectively. In data set [2], the GI50 at 48 h amounted to 17 µM.
On the same counts, the results for `CCNC(=O)N[C@@H](Cc1ccccc1)C(=O)Oc1cc(CC2COc3cc(OC)c(OC)c(OC)c3C2=O)ccc1OC` (some centres not stated) are 1 µM, 98 µM, 48 µM and 34 µM.
Take `COc1ccc(CC2COc3cc(OC)c(OC)c(OC)c3C2=O)cc1OC(=O)c1ccccc1` (configuration not stated): the concentration for 50% growth inhibition (GI50) was 0.65 µM in data set [1], above 100 µM in data set [3] and above 100 µM with Y79. The GI50 at 48 h in data set [2] was above 100 µM.
`COc1cc2c(c(OC)c1OC)C(=O)/C(=C/c1ccc(OCc3ccccc3)c(OCc3ccccc3)c1)CO2`: the results for the GI50 (in data set [1]; in data set [3]; in the data set with Y79) were 72 µM, above 100 µM and 32 µM, respectively. For the same molecule, the GI50 at 48 h in data set [2] came to 43 µM.
